# Experimental data reported in ChEMBL document CHEMBL3351313, “Discovery of (S)-2-cyclopentyl-N-((1-isopropylpyrrolidin2-yl)-9-methyl-1-oxo-2,9-dihydro-1H-pyrrido[3,4-b]indole-4-carboxamide (VU0453379): a novel, CNS penetrant glucagon-like peptide 1 receptor (GLP-1R) positive allosteric modulator (PAM)” (J Med Chem, 2014).
# Calls of active or inactive are those of the source. No cut-off for these calls is given here.
# Experiments:
# [1] = Half life in rat at 1 mg/kg, iv and […], po; format: ADME, organism-based; set-up: dose 1 mg/kg, route oral; conditions: in vivo
# Summary of the method: (§1)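 Male Sprague–Dawley rats were dosed IV at 1 mg/kg and PO at […]. Plasma pharmacokinetic parameters were derived from these doses.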
# [2] = target: T1, Glucagon-like peptide 1 receptor (Homo sapiens, UniProt P43220); experiment: Positive allosteric modulation of human recombinant GLP1 receptor expressed in 9-3-H cells by calcium mobilization assay in presence of EC20 of exenatide relative to control; format: functional, cell-based
# [3] = target: T1, Glucagon-like peptide 1 receptor; experiment: Positive allosteric modulation of human recombinant GLP1 receptor expressed in 9-3-H cells by calcium mobilization assay in presence of EC20 of liragulitide; format: functional, cell-based
# [4] = target: T1, Glucagon-like peptide 1 receptor; experiment: Positive allosteric modulation of human recombinant GLP1 receptor expressed in 9-3-H cells by calcium mobilization assay relative to control; format: functional, cell-based
# [5] = target: T1, Glucagon-like peptide 1 receptor; experiment: Positive allosteric modulation of human recombinant GLP1 receptor expressed in 9-3-H cells by calcium mobilization assay; format: functional, cell-based
# [6] = system: Plasma; experiment: Fraction unbound in rat plasma; format: ADME, cell-free
# [7] = system: Plasma; experiment: Fraction unbound in human plasma; format: ADME, cell-free
# [8] = target: T1, Glucagon-like peptide 1 receptor; experiment: Positive allosteric modulation of human recombinant GLP1 receptor expressed in 9-3-H cells by calcium mobilization assay in presence of EC20 of exenatide; format: functional, cell-based
# [9] = Intrinsic clearance in rat liver microsomes; format: ADME; conditions: read-out: CLH
# [10] = target: T1, Glucagon-like peptide 1 receptor; experiment: Positive allosteric modulation of human recombinant GLP1 receptor expressed in 9-3-H cells by calcium mobilization assay in presence of EC20 of GLP1; format: functional, cell-based
# [11] = target: T1, Glucagon-like peptide 1 receptor; experiment: Positive allosteric modulation of human recombinant GLP1 receptor expressed in 9-3-H cells assessed as fold change at 30 uM by calcium mobilization assay […] relative to control; format: functional, cell-based
# [12] = system: Brain; experiment: Fraction unbound in rat brain homogenate; format: ADME, tissue-based
# [13] = system: Rattus norvegicus; experiment: Volume of distribution at steady state in rat at 1 mg/kg, iv and […], po; format: ADME, organism-based; set-up: dose 1 mg/kg, route oral; conditions: in vivo; summary of the method: as §1
# [14] = system: Nucleic Acid; experiment: Ratio of drug level in brain to plasma at 10 mg/kg, ip; format: ADME, organism-based; set-up: dose 10 mg/kg, route intraperitoneal; conditions: rat
# Summary of the method: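 Rats were dosed IP at 10 mg/kg. Plasma and brain levels were measured at 0.5 h, and the brain:plasma ratio was given as Kp and as Kp,uu, using unbound fractions.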
# [15] = target: T1, Glucagon-like peptide 1 receptor; experiment: Positive allosteric modulation of human recombinant GLP1 receptor expressed in 9-3-H cells by calcium mobilization assay in presence of EC20 of GLP1 relative to control; format: functional, cell-based
# [16] = target: T1, Glucagon-like peptide 1 receptor; experiment: Positive allosteric modulation of human recombinant GLP1 receptor expressed in 9-3-H cells by calcium mobilization assay in presence of EC20 of liragulitide relative to control; format: functional, cell-based
# [17] = Intrinsic clearance in human liver microsomes; format: ADME; conditions: read-out: CLH
# Summary of the method: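 Human liver microsome clearance was scaled to predicted hepatic clearance by the well-stirred model. The model used 20 g liver per kg body weight and 21 mL/kg hepatic blood flow.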
# [18] = target: T2, Cytochrome P450 1A2 (Homo sapiens, UniProt P05177); experiment: Inhibition of CYP1A2 (unknown origin); format: ADME
# T2 sequence (P05177 whole entry): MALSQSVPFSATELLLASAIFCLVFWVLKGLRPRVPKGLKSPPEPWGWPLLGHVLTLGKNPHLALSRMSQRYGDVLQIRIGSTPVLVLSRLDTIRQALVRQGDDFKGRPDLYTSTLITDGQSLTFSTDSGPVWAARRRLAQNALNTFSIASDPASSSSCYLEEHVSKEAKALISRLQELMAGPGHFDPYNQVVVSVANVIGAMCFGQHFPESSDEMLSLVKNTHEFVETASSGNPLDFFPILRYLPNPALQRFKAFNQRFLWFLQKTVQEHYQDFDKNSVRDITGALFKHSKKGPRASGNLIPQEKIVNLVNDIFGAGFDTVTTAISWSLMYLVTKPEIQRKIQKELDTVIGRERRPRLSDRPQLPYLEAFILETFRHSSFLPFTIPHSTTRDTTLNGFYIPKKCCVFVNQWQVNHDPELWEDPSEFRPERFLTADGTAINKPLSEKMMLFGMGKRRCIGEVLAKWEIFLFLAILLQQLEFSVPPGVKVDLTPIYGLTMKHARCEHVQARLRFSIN
# Summary of the method: (§2)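 An in vitro cassette P450 inhibition assay was run in microsomes, with 1A2, 2C9, 2D6 and 3A4 tested together. IC50 values are reported in μM.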
# [19] = target: Cytochrome P450 2C9 (Homo sapiens, UniProt P11712); experiment: Inhibition of CYP2C9 (unknown origin); format: ADME; summary of the method: as §2
# [20] = target: Cytochrome P450 2D6 (Homo sapiens, UniProt P10635); experiment: Inhibition of CYP2D6 (unknown origin); format: ADME; summary of the method: as §2
# [21] = target: Cytochrome P450 3A4 (Homo sapiens, UniProt P08684); experiment: Inhibition of CYP3A4 (unknown origin)
# [22] = target: Glucagon receptor (Homo sapiens) (UniProt P47871); experiment: Activity at glucagon receptor (unknown origin)
# [23] = target: Melanocortin receptor 4 (Homo sapiens) (UniProt P32245); experiment: Activity at melanocortin 4 receptor (unknown origin)
# Chain of Melanocortin receptor 4 (Homo sapiens) (P32245 whole entry): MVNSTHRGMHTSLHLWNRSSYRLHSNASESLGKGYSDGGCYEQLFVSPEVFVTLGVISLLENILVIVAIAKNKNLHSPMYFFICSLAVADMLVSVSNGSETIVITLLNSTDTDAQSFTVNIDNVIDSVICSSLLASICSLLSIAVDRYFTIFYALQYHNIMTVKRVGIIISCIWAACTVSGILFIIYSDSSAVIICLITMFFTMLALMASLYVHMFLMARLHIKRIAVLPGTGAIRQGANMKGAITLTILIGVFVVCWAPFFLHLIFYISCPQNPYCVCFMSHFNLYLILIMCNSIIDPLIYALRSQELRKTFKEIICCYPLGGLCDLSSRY
# T1 sequence (P43220 whole entry): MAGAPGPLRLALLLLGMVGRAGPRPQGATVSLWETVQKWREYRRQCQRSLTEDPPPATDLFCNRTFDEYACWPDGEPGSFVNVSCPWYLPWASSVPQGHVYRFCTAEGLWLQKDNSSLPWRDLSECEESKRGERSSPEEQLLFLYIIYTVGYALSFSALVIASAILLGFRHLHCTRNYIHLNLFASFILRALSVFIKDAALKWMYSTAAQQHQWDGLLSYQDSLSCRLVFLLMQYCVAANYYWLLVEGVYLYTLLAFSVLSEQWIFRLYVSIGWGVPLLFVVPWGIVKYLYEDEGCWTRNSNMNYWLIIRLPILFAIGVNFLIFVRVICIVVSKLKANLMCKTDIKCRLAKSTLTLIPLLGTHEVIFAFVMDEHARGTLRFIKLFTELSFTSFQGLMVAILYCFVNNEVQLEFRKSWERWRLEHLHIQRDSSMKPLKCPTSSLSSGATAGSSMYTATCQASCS
# Chain of Cytochrome P450 2C9 (P11712 whole entry): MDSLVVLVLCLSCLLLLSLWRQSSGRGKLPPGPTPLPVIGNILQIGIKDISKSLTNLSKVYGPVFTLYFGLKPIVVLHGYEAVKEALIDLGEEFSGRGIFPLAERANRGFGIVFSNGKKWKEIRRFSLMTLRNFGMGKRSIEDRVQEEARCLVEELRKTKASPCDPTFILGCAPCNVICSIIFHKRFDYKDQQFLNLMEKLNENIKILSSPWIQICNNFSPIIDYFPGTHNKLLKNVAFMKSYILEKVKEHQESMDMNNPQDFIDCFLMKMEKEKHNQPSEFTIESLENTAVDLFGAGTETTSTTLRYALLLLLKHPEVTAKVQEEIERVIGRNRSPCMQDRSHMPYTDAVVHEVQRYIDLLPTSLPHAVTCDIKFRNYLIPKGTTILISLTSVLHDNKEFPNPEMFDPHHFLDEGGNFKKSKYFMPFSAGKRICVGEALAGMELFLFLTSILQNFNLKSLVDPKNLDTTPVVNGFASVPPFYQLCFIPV
# Chain of Cytochrome P450 3A4 (P08684 whole entry): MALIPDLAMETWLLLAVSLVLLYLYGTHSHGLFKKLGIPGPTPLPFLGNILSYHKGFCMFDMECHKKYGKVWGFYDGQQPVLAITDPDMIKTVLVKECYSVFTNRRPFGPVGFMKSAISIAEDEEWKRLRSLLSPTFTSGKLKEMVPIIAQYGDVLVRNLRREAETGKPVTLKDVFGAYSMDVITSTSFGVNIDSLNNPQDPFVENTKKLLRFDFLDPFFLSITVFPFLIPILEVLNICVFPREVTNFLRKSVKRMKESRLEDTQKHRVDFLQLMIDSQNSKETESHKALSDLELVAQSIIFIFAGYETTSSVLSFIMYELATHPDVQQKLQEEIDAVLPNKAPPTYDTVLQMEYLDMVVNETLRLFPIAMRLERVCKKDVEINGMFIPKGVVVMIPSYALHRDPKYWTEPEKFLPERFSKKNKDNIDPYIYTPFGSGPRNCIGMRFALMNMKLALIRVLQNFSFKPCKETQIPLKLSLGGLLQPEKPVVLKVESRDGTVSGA
# Chain of Cytochrome P450 2D6 (P10635 whole entry): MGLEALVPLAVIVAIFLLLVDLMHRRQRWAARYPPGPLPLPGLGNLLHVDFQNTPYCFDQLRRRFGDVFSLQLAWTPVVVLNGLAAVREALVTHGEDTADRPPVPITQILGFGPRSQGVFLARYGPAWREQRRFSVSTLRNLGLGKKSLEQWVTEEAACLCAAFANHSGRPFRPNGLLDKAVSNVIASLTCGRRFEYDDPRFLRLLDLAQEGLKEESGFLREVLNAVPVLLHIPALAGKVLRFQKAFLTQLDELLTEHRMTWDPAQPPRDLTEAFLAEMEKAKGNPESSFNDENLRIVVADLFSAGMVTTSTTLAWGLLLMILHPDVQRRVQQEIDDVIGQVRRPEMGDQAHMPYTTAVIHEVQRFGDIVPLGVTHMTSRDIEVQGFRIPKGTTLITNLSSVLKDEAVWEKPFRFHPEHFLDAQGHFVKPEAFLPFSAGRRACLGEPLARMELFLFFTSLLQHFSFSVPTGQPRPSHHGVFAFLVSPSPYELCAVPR
# Chain of Glucagon receptor (Homo sapiens) (P47871 whole entry, looked up): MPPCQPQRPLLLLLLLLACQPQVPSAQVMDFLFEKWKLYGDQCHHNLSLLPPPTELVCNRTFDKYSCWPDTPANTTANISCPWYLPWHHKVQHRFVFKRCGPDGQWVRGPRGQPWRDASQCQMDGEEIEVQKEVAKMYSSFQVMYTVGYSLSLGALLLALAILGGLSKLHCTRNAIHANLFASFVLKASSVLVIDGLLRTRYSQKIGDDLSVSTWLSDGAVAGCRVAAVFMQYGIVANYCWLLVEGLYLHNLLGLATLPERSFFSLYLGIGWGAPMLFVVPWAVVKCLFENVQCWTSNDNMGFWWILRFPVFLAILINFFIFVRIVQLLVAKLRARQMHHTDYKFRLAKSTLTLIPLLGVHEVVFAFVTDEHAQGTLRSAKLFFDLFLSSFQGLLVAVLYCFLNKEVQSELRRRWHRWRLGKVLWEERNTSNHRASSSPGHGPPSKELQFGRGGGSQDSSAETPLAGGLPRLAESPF
smiles,measurement,setting,value
CC(C)N1CCC[C@H]1CNC(=O)c1cn(C2CCCC2)c(=O)c2c1c1ccccc1n2C,half-life,[1],58 min
same,Emax,[2],71.5%
same,EC50,[3],30 µM
same,Emax,[4],59.2%
same,EC50,[5]; read-out: EC50,1.3 µM
same,Fu,[6],0.158
same,Fu,[7],0.146
same,EC50,[8],8.4 µM
same,CLint scaled,[9],19.9 mL/min/kg
same,EC50,[10],1.8 µM
same,Emax,[11],20%
same,Fu,[12],0.015
same,Vdss,[13],4 L/kg
same,"K(p,uu,brain)",[14],0.27
same,Kp,[14],2.7
same,Emax,[15],59.2%
same,Emax,[16],59.2%
same,CLint scaled,[17],69.9 mL/min/kg
same,IC50,[18],> 30 µM
same,IC50,[19],> 30 µM
CCCCCCN1CCC[C@H]1CNC(=O)c1cn(C2CCCC2)c(=O)c2c1c1ccccc1n2C,Emax,[4],55.7%
same,EC50,[5]; read-out: EC50,10.3 µM
CCN1CCC[C@H]1CNC(=O)c1cn(C2CCCC2)c(=O)c2c1c1ccccc1n2C,Emax,[4],53.4%
same,EC50,[5]; read-out: EC50,2.4 µM
same,EC50,[5]; read-out: pEC50 (converted),2.04 µM
same,Fu,[6],> 10%
same,Fu,[7],> 10%
same,IC50,[20],> 20 µM
same,IC50,[18],> 20 µM
same,IC50,[19],> 20 µM
same,IC50,[21],3.2 µM
CCCN1CCC[C@H]1CNC(=O)c1cn(C2CCCC2)c(=O)c2c1c1ccccc1n2C,Emax,[4],48.4%
same,EC50,[5]; read-out: EC50,6.5 µM
CCN1CCCC1CNC(=O)c1cn(C2CCCC2)c(=O)c2c1c1ccccc1n2C (racemic),Activity,[22],inactive
same,Emax,[4],58.9%
same,Activity,[23],inactive
same,EC50,[5]; read-out: EC50,4.1 µM
COc1ccccc1CN1CCC[C@H]1CNC(=O)c1cn(C2CCCC2)c(=O)c2c1c1ccccc1n2C,Emax,[4],68.3%
same,EC50,[5]; read-out: EC50,12.1 µM
Cn1c2ccccc2c2c(C(=O)NC[C@@H]3CCCN3CCc3ccccc3)cn(C3CCCC3)c(=O)c21,Emax,[4],68.5%
same,EC50,[5]; read-out: EC50,14.1 µM
same,EC50,[5]; read-out: pEC50 (converted),18.2 µM
